Laboratory results published in ChEMBL document CHEMBL1150129, “Daucane phytoestrogens: a structure-activity study” (J Nat Prod, 2002).
Active and inactive are the calls of the source. No cut-off for these calls is given here.

Columns and labels:
[1] = biological target: T1, Estrogen receptor (Homo sapiens) (UniProt P03372); experiment: Binding affinity to human ERalpha expressed in yeast relative to estradiol
T1 sequence (whole entry): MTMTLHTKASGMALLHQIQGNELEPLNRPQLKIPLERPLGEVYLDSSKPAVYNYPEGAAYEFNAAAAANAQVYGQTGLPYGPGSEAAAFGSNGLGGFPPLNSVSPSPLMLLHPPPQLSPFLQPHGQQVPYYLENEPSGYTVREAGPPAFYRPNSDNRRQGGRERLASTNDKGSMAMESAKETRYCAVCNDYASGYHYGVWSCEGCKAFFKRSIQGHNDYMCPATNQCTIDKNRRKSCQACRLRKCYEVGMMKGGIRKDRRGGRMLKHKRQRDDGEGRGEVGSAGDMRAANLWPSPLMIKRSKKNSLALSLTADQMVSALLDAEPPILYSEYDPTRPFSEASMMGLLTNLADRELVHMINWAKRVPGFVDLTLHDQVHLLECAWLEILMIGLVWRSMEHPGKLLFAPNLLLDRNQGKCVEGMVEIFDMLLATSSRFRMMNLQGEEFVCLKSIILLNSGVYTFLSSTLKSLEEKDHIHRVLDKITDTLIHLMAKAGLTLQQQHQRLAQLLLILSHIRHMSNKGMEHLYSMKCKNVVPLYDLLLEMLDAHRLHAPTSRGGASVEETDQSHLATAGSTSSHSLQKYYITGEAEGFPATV
In short: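 Yeast (Saccharomyces cerevisiae) estrogen screen expressing human ERα with estrogen-responsive sequences driving lac-Z. Compound aliquots dried into wells before assay. β-Galactosidase activity read as chlorophenol red β-D-galactopyranoside hydrolysis, absorbance 540 nm.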

[2] = biological target: Estrogen receptor beta (Homo sapiens) (UniProt Q92731); experiment: Displacement of [2,4,6,7-3H]estradiol from human recombinant ERbeta receptor
In short: (§1)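 Recombinant human ERα or ERβ (1.5 nM) with 15 nM [3H]-17β-estradiol and diluted compounds in pH 7.5 Tris buffer with 10% glycerol, 2 mM DTT, 1 mg/mL BSA; overnight at 4 °C. Bound ligand captured on hydroxylapatite, washed thrice (ERα: Tris/KCl/EDTA/EGTA; ERβ: Tris only), ethanol-extracted, radioactivity counted.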

[3] = biological target: T1, Estrogen receptor (Homo sapiens); experiment: Displacement of [2,4,6,7-3H]estradiol from human recombinant ERalpha receptor; in short: as §1

Sequence of Estrogen receptor beta (Homo sapiens) (Q92731 whole entry): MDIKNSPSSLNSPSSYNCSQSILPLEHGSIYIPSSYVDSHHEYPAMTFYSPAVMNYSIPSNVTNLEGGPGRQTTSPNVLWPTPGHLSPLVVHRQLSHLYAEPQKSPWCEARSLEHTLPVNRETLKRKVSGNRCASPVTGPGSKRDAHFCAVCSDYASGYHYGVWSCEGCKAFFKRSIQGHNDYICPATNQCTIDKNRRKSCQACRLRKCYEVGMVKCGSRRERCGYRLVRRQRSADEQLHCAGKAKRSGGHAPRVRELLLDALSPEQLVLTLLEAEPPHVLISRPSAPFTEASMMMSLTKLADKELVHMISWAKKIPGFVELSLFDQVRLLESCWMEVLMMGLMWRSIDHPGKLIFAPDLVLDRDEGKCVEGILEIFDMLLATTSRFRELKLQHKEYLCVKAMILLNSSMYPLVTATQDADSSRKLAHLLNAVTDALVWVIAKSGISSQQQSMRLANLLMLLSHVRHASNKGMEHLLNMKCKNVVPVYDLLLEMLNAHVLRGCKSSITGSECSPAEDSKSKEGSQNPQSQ

Row | Compound | Activity [1] | Activity [2] | Activity [3]
1 | CC1=CC[C@@]2(C)CC[C@@](O)(C(C)C)[C@@H]2[C@@H](OC(=O)c2ccccc2)C1 | inactive | – | –
2 | COc1cc(/C=C/C(=O)O[C@H]2CC(C)=CC[C@@]3(C)CC[C@@](O)(C(C)C)[C@H]23)cc(OC)c1O | inactive | – | –
3 | CC(=O)Oc1ccc(C(=O)O[C@H]2CC(C)=CC[C@@]3(C)CC[C@@](O)(C(C)C)[C@H]23)cc1 | 0.2% | < 1% | < 1%
4 | COc1cc(C(=O)O[C@H]2CC(C)=CC[C@@]3(C)CC[C@@](O)(C(C)C)[C@H]23)ccc1O | inactive | – | –
5 | COc1cc(C(=O)O[C@H]2CC(C)=CC[C@@]3(C)CC[C@@](O)(C(C)C)[C@H]23)cc(OC)c1OC | inactive | – | –
6 | COc1cc(/C=C/C(=O)O[C@H]2CC(C)=CC[C@@]3(C)CC[C@@](O)(C(C)C)[C@H]23)ccc1O | inactive | – | –
7 | CC1=CC[C@@]2(C)CC[C@@](O)(C(C)C)[C@@H]2[C@@H](OC(=O)/C=C/c2ccc(O)cc2)C1 | < 0.0001% | – | –
8 | COc1ccc(C(=O)O[C@H]2CC(C)=CC[C@@]3(C)CC[C@@](O)(C(C)C)[C@H]23)cc1 | < 0.0001% | – | –

Results, then the compound that gave them:

Row | Activity [1] | Activity [2] | Activity [3] | Compound
9 | < 0.0001% | – | – | CC1=CC[C@@]2(C)CC[C@@](O)(C(C)C)[C@@H]2[C@@H](OC(=O)CCc2ccc(O)cc2)C1
10 | inactive | – | – | COc1cc(CC(=O)O[C@H]2CC(C)=CC[C@@]3(C)CC[C@@](O)(C(C)C)[C@H]23)ccc1O
11 | inactive | – | – | CC1=CC[C@@]2(C)CC[C@@](O)(C(C)C)[C@@H]2[C@@H](OC(=O)CCc2ccc(O)c(O)c2)C1
12 | < 0.1% | – | – | CC1=CC[C@@]2(C)CC[C@@](O)(C(C)C)[C@@H]2[C@@H](OC(=O)c2ccc(O)c(O)c2)C1
13 | < 0.0001% | – | – | CC1=CC[C@@]2(C)CC[C@@](O)(C(C)C)[C@@H]2[C@@H](OC(=O)Cc2ccc(O)cc2)C1
14 | inactive | – | – | CC1=CC[C@@]2(C)CC[C@@](O)(C(C)C)[C@@H]2[C@@H](OC(=O)/C=C/c2ccc(O)c(O)c2)C1
